We go through eight molecules from ChEMBL document CHEMBL1145026, “Synthesis and antibacterial activity of 6-O-arylbutynyl ketolides with improved activity against some key erythromycin-resistant pathogens” (2003).

Each structure is given as a SMILES string. Values after ≈ are worked out from the molar mass of the structure shown.

What all share (assay type): functional
In assay [1] the test system is Streptococcus pyogenes. Nature of the assay: In Vitro antibacterial ativity against Streptococcus pyogenes EES61 (Ery-S strain). Summed up:
(§1)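 Agar dilution method per NCCLS recommendations, with activity reported as minimum inhibitory concentration.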

Another assay relates to Haemophilus influenzae. The assay is described as follows: In Vitro antibacterial activity against H. flu DILL (Amp-R strain). Summed up: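 MIC by agar dilution following NCCLS recommendations. Test organism is H. influenzae DILL, an ampicillin-resistant strain carrying a β-lactamase-positive determinant.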
In assay [2] the test system is Streptococcus pneumoniae. Nature of the assay: In Vitro antibacterial activity against Streptococcus pneumoniae 5649 (mefE strain). Summed up:
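Efflux-resistant strain carrying mefE. MIC determined by the agar dilution method recommended by NCCLS.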

Assay [3] has as its system Streptococcus pyogenes. Nature of the assay: In Vitro antibacterial ativity against Streptococcus pyogenes 930 (ermB strain). Summed up:
(§2)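 Strains with MLSB resistance encoded by ermB. MICs obtained by agar dilution as recommended by NCCLS.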

Assay [4] concerns Staphylococcus aureus. Nature of the assay: In Vitro antibacterial activity against Staphylococcus aureus ATCC 6538P (Ery-S […] strain). Summed up:
(§3)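 MIC by agar dilution following NCCLS recommendations, against S. aureus.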

For assay [5], the system named is Streptococcus pneumoniae. The assay is described as follows: In Vitro antibacterial activity against Streptococcus pneumoniae 5979 (ermB strain). In short, it runs like this: as §2
The test system of assay [6] is Streptococcus pneumoniae. Nature of the assay: In Vitro antibacterial activity against Streptococcus pneumoniae ATCC 6303 (Ery-S strain). In short, it runs like this:
as §1

In assay [7] the test system is Staphylococcus aureus. Nature of the assay: In Vitro antibacterial activity against Staphylococcus aureus 1775 (ermA-c strain). Summed up:
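Methicillin-resistant (MRSA) strain. Minimum inhibitory concentration read by agar dilution, following NCCLS recommendations.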

Assay [8] concerns Streptococcus pyogenes. The assay is described as follows: In Vitro antibacterial ativity against Streptococcus pyogenes PIU2548 (mefA strain). In short, it runs like this: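 Tested on a mefA-encoded efflux-resistant strain. The endpoint is the MIC by NCCLS-recommended agar dilution.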
The test system of assay [9] is Staphylococcus aureus. Nature of the assay: In Vitro antibacterial activity against Staphylococcus aureus A5177 (ermA-i strain). In short, it runs like this: as §3

As to `CC[C@H]1OC(=O)[C@H](C)C(=O)[C@H](C)[C@@H](O[C@@H]2O[C@H](C)C[C@H](N(C)C)[C@H]2O)[C@](C)(OC)C[C@@H](C)C(=O)[C@H](C)[C@H]2N(CCCCn3cnc(-c4cccnc4)c3)C(=O)O[C@]12C` [TELITHROMYCIN], the MIC was found to be 0.004 µg/mL (≈ 0.00493 µM) against Streptococcus pyogenes [1]; 2 µg/mL (≈ 2.46 µM) in the assay with Haemophilus influenzae; 0.5 µg/mL (≈ 0.616 µM) in the assay with Streptococcus pneumoniae [2]; 8 µg/mL (≈ 9.85 µM) in the assay on Streptococcus pyogenes [3]; 0.1 µg/mL (≈ 0.123 µM) with Staphylococcus aureus [4]; 8 µg/mL (≈ 9.85 µM) in the assay with Streptococcus pneumoniae [5]. In addition, the MIC with Streptococcus pneumoniae [6] is 0.004 µg/mL (≈ 0.00493 µM); against Staphylococcus aureus [7], greater than 100 µg/mL; in the assay with Streptococcus pyogenes [8], 2 µg/mL (≈ 2.46 µM); with Staphylococcus aureus [9] it was 0.1 µg/mL (≈ 0.123 µM).
As for `CC[C@H]1OC(=O)[C@H](C)[C@@H](O[C@H]2C[C@@](C)(OC)[C@@H](O)[C@H](C)O2)[C@H](C)[C@@H](O[C@@H]2O[C@H](C)C[C@H](N(C)C)[C@H]2O)[C@](C)(O)C[C@@H](C)C(=O)[C@H](C)[C@@H](O)[C@]1(C)O` [ERYTHROMYCIN], the MIC in the assay with Streptococcus pyogenes [1] was 0.015 µg/mL (≈ 0.0204 µM); against Haemophilus influenzae, 4 µg/mL (≈ 5.45 µM); against Streptococcus pneumoniae [2], 4 µg/mL (≈ 5.45 µM); in the assay on Streptococcus pyogenes [3] it was greater than 128 µg/mL; with Staphylococcus aureus [4], 0.5 µg/mL (≈ 0.681 µM); with Streptococcus pneumoniae [5], greater than 128 µg/mL. Moreover, the MIC was 0.015 µg/mL (≈ 0.0204 µM) in the assay on Streptococcus pneumoniae [6], greater than 128 µg/mL with Staphylococcus aureus [7], 8 µg/mL (≈ 10.9 µM) against Streptococcus pyogenes [8] and greater than 128 µg/mL in the assay with Staphylococcus aureus [9].
Take `CC[C@H]1OC(=O)[C@H](C)C(=O)[C@H](C)[C@@H](O[C@@H]2O[C@H](C)C[C@H](N(C)C)[C@H]2O)[C@@](C)(OCC#CCc2ccc(-c3cccnc3)cc2)C[C@@H](C)C(=O)[C@H](C)[C@H]2NC(=O)O[C@@]21C`: the MIC with Streptococcus pyogenes [1] is less than 0.004 µg/mL; with Haemophilus influenzae, 4 µg/mL (≈ 4.98 µM); in the assay with Streptococcus pneumoniae [2], 0.125 µg/mL (≈ 0.155 µM); against Streptococcus pyogenes [3], 8 µg/mL (≈ 9.95 µM); in the assay on Staphylococcus aureus [4] it was 0.02 µg/mL (≈ 0.0249 µM); in the assay with Streptococcus pneumoniae [5] it was 0.125 µg/mL (≈ 0.155 µM). For the same molecule, the MIC in the assay on Streptococcus pneumoniae [6] was less than 0.004 µg/mL; with Staphylococcus aureus [7], greater than 100 µg/mL; against Streptococcus pyogenes [8], 0.125 µg/mL (≈ 0.155 µM); against Staphylococcus aureus [9], 0.02 µg/mL (≈ 0.0249 µM).
In the case of `CC[C@H]1OC(=O)[C@@](C)(F)C(=O)[C@H](C)[C@@H](O[C@@H]2O[C@H](C)C[C@H](N(C)C)[C@H]2O)[C@@](C)(OCC#CCc2ccc(-c3csnn3)cc2)C[C@@H](C)C(=O)[C@H](C)[C@H]2NC(=O)O[C@@]21C`, the MIC in the assay with Streptococcus pyogenes [1] was found to be 0.03 µg/mL (≈ 0.0362 µM); against Haemophilus influenzae, 4 µg/mL (≈ 4.83 µM); against Streptococcus pneumoniae [2], 0.5 µg/mL (≈ 0.603 µM); in the assay with Streptococcus pyogenes [3], 4 µg/mL (≈ 4.83 µM); in the assay with Staphylococcus aureus [4], 0.05 µg/mL (≈ 0.0603 µM); in the assay on Streptococcus pneumoniae [5], 4 µg/mL (≈ 4.83 µM). Also, the MIC against Streptococcus pneumoniae [6] was 0.015 µg/mL (≈ 0.0181 µM); in the assay with Staphylococcus aureus [7], greater than 100 µg/mL; in the assay with Streptococcus pyogenes [8], 0.25 µg/mL (≈ 0.302 µM); against Staphylococcus aureus [9] it was 0.05 µg/mL (≈ 0.0603 µM).
Turning to `CC[C@H]1OC(=O)[C@H](C)C(=O)[C@H](C)[C@@H](O[C@@H]2O[C@H](C)C[C@H](N(C)C)[C@H]2O)[C@@](C)(OCC#CCc2cnc3ccccc3c2)C[C@@H](C)C(=O)[C@H](C)[C@H]2NC(=O)O[C@@]21C`, the MIC is 0.015 µg/mL (≈ 0.0193 µM) with Streptococcus pyogenes [1]; 2 µg/mL (≈ 2.57 µM) in the assay with Haemophilus influenzae; 0.25 µg/mL (≈ 0.321 µM) in the assay with Streptococcus pneumoniae [2]; 16 µg/mL (≈ 20.6 µM) with Streptococcus pyogenes [3]; 0.1 µg/mL (≈ 0.129 µM) against Staphylococcus aureus [4]; 2 µg/mL (≈ 2.57 µM) against Streptococcus pneumoniae [5]. The MIC was less than 0.004 µg/mL in the assay on Streptococcus pneumoniae [6], greater than 100 µg/mL in the assay on Staphylococcus aureus [7], 0.25 µg/mL (≈ 0.321 µM) against Streptococcus pyogenes [8] and 0.1 µg/mL (≈ 0.129 µM) against Staphylococcus aureus [9].
In the case of `CC[C@H]1OC(=O)[C@H](C)C(=O)[C@H](C)[C@@H](O[C@@H]2O[C@H](C)C[C@H](N(C)C)[C@H]2O)[C@@](C)(OCC#CCc2ccc(-c3cnccn3)cc2)C[C@@H](C)C(=O)[C@H](C)[C@H]2NC(=O)O[C@@]21C`, the MIC in the assay on Streptococcus pyogenes [1] was less than 0.004 µg/mL; in the assay with Haemophilus influenzae, 4 µg/mL (≈ 4.97 µM); in the assay on Streptococcus pyogenes [3], 4 µg/mL (≈ 4.97 µM); against Staphylococcus aureus [4] it was 0.02 µg/mL (≈ 0.0248 µM); against Streptococcus pneumoniae [5], 0.03 µg/mL (≈ 0.0373 µM); against Streptococcus pneumoniae [6] it was less than 0.004 µg/mL. In addition, the results for the MIC in the assay on Staphylococcus aureus [7], in the assay with Streptococcus pyogenes [8] and in the assay on Staphylococcus aureus [9] were greater than 100 µg/mL, 0.015 µg/mL (≈ 0.0186 µM) and 0.02 µg/mL (≈ 0.0248 µM), respectively.
With `CC[C@H]1OC(=O)[C@H](C)C(=O)[C@H](C)[C@@H](O[C@@H]2O[C@H](C)C[C@H](N(C)C)[C@H]2O)[C@@](C)(OCC#CCc2ccccc2)C[C@@H](C)C(=O)[C@H](C)[C@H]2NC(=O)O[C@@]21C`, the MIC against Streptococcus pyogenes [1] stood at 0.06 µg/mL (≈ 0.0825 µM); in the assay with Haemophilus influenzae, 2 µg/mL (≈ 2.75 µM); against Streptococcus pneumoniae [2], 0.25 µg/mL (≈ 0.344 µM); against Streptococcus pyogenes [3] it was 128 µg/mL (≈ 176 µM); against Staphylococcus aureus [4], 0.2 µg/mL (≈ 0.275 µM); with Streptococcus pneumoniae [5], 16 µg/mL (≈ 22 µM). In addition, the MIC against Streptococcus pneumoniae [6] was 0.03 µg/mL (≈ 0.0413 µM); in the assay with Staphylococcus aureus [7] it was greater than 100 µg/mL; against Streptococcus pyogenes [8], 0.25 µg/mL (≈ 0.344 µM); in the assay with Staphylococcus aureus [9] it was 0.2 µg/mL (≈ 0.275 µM).
As to `CC[C@H]1OC(=O)[C@H](C)C(=O)[C@H](C)[C@@H](O[C@@H]2O[C@H](C)C[C@H](N(C)C)[C@H]2O)[C@@](C)(OCC#CCc2ccc(-c3csnn3)cc2)C[C@@H](C)C(=O)[C@H](C)[C@H]2NC(=O)O[C@@]21C`, the MIC with Streptococcus pyogenes [1] stood at 0.03 µg/mL (≈ 0.037 µM); against Haemophilus influenzae it was 2 µg/mL (≈ 2.47 µM); against Streptococcus pneumoniae [2], 0.25 µg/mL (≈ 0.308 µM); against Streptococcus pyogenes [3] it was 4 µg/mL (≈ 4.93 µM); with Staphylococcus aureus [4], 0.05 µg/mL (≈ 0.0617 µM); with Streptococcus pneumoniae [5] it was 8 µg/mL (≈ 9.86 µM). The MIC with Streptococcus pneumoniae [6] was less than 0.004 µg/mL; with Staphylococcus aureus [7], greater than 100 µg/mL; against Streptococcus pyogenes [8] it was 0.125 µg/mL (≈ 0.154 µM); in the assay on Staphylococcus aureus [9], 0.1 µg/mL (≈ 0.123 µM).
